Read-outs that look alike come from different tables or passages of the source. One block for each compound: values may come before it.
Assays:
GM12878 cells = experiment: MTS assay of cell proliferation, GM12878; assay type: cell-based, human; details: for IC50: Homo sapiens
How it was run: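 Lymphoblasts grown in RPMI 1640 with 15% FBS at 37 °C and 5% CO2. Plated at 5 × 10^3 per well, grown 24 h, then exposed 24 or 72 h to test compound alone or with 10 μM lignan inhibitor added. DMSO 0.2% final; vehicle controls. MTS/PMS in PBS pH 7.2 for 4 h at 37 °C; A492; cell-free background. Triplicate; normalized absorbance fitted for IC50 with 95% CI.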

A549 cells = experiment: MTS assay of cell proliferation, A549; assay type: cell-based, human; details: for IC50: Homo sapiens
How it was run: (§1)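 Cells grown in DMEM with 10% FBS at 37 °C and 5% CO2. Plated at 5 × 10^3 per well, grown 24 h, then exposed 24 or 72 h to test compound alone or in pairs: 10 μM bleomycin-type or 250 μM alkylating agent added to the lignan, or 10 μM lignan added to either. DMSO 0.2% final; vehicle controls. MTS/PMS for 4 h; A492; cell-free background. Triplicate; IC50 fit, 95% CI.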

MCF7 cells = experiment: MTS assay of cell proliferation, MCF7; assay type: cell-based, human; details: for IC50: Homo sapiens; for decrease of EC50 due to HNL/BLM combination: MCF7, combination with honokiol (10 μM)
How it was run: as §1

PANC1 cells = experiment: MTS assay of cell proliferation, PANC1; assay type: cell-based, human; details: for IC50: Homo sapiens
How it was run: as §1

UACC903 cells = experiment: MTS assay of cell proliferation, UACC903; assay type: cell-based, human; details: for IC50: Homo sapiens; for decrease of EC50 due to HNL/BLM combination: UACC903, combination with honokiol (10 μM)
How it was run: as §1

[1] = test system: human cancer cell lines A549, MCF7, PANC-1, UACC903; experiment: MTS assay of cell proliferation, cell lines not specified; assay type: cell-based; details: combination with honokiol, cell line not specified
How it was run: as §1

pol β = details: linear mixed-mode inhibition mechanism; cited from earlier work
[2] = PANC1, combination with honokiol (10 μM)

IC50 (A549 cells; A549, 24 h, read-out: −log(IC50) (95% CI), A549, 24 h, tested compound alone (converted)): 398 µM | IC50 (A549 cells; A549, 72 h, read-out: −log(IC50) (95% CI), A549, 72 h, tested compound alone (converted)): 251 µM | IC50 (MCF7 cells; MCF7, 24 h, read-out: −log(IC50) (95% CI), MCF7, 24 h, tested compound alone (converted)): 501 µM | IC50 (MCF7 cells; MCF7, 72 h, read-out: −log(IC50) (95% CI), MCF7, 72 h, tested compound alone (converted)): 200 µM | IC50 (PANC1 cells; PANC-1, 24 h, read-out: −log(IC50) (95% CI), PANC1, 24 h, tested compound alone (converted)): 316 µM | IC50 (PANC1 cells; PANC-1, 72 h, read-out: −log(IC50) (95% CI), PANC1, 72 h, tested compound alone (converted)): 158 µM | decrease of EC50 due to HNL/TMZ combination (PANC1 cells; [2]): up to three-fold | decrease of EC50 due to HNL/TMZ combination [1]: up to three-fold | decrease of EC50 due to HNL/TMZ combination ([1]; listed as temozolomide): three-fold
Compound: Cn1nnc2c(C(N)=O)ncn2c1=O [TMZ, temozolomide]
IC50 (GM12878 cells; 24 h, read-out: −log(IC50) (95% CI), GM12878, 24 h, tested compound alone (converted)): < 1000 µM | IC50 (GM12878 cells; 72 h, read-out: −log(IC50) (95% CI), GM12878, 72 h, tested compound alone (converted)): 316 µM | IC50 (UACC903 cells; UACC-903, 24 h, read-out: −log(IC50) (95% CI), UACC903, 24 h, tested compound alone (converted)): 631 µM | IC50 (UACC903 cells; UACC-903, 72 h, read-out: −log(IC50) (95% CI), UACC903, 72 h, tested compound alone (converted)): 316 µM

Compound: C=C(C)[C@@H]1CC[C@]2(C)[C@H](CC=C3[C@@H]4C[C@@](C)(C(=O)O)CC[C@]4(C)CC[C@]32C)[C@@]1(C)CCC(=O)O [koetjapic acid]
Ki (pol β): low micromolar range

Compound: bleomycin [BLM]
−log(IC50) (95% CI) (GM12878 cells; GM12878, 24 h, supplemented with 10 μM HNL): 4.2 (4.0, 4.3) | −log(IC50) (95% CI) (GM12878 cells; GM12878, 24 h, tested compound alone): 4.1 (3.91, 4.3) | −log(IC50) (95% CI) (GM12878 cells; GM12878, 72 h, supplemented with 10 μM HNL): 4.20 (4.0, 4.4) | −log(IC50) (95% CI) (GM12878 cells; GM12878, 72 h, tested compound alone): 4.1 (4.0, 4.3) | −log(IC50) (95% CI) (A549 cells; A549, 24 h, supplemented with 10 μM HNL): 5.30 (5.18, 5.43) | −log(IC50) (95% CI) (A549 cells; A549, 24 h, tested compound alone): 4.8 (4.7, 5.0) | −log(IC50) (95% CI) (A549 cells; A549, 72 h, supplemented with 10 μM HNL): 5.6 (5.5, 5.7) | −log(IC50) (95% CI) (A549 cells; A549, 72 h, tested compound alone): 5.2 (5.0, 5.3) | −log(IC50) (95% CI) (MCF7 cells; MCF7, 24 h, supplemented with 10 μM HNL): 6.0 (5.7, 6.2) | −log(IC50) (95% CI) (MCF7 cells; MCF7, 24 h, tested compound alone): 4.9 (4.8, 5.0) | −log(IC50) (95% CI) (MCF7 cells; MCF7, 72 h, supplemented with 10 μM HNL): 6.3 (6.1, 6.6) | −log(IC50) (95% CI) (MCF7 cells; MCF7, 72 h, tested compound alone): 5.3 (5.2, 5.4) | decrease of EC50 due to HNL/BLM combination (MCF7 cells): up to 10 fold | decrease of EC50 due to HNL/BLM combination (MCF7 cells; listed as bleomycin): 10 fold | −log(IC50) (95% CI) (PANC1 cells; PANC1, 24 h, supplemented with 10 μM HNL): 5.9 (5.7, 6.2) | −log(IC50) (95% CI) (PANC1 cells; PANC1, 24 h, tested compound alone): 4.9 (4.7, 5.1) | −log(IC50) (95% CI) (PANC1 cells; PANC1, 72 h, supplemented with 10 μM HNL): 6.09 (5.9, 6.3) | −log(IC50) (95% CI) (PANC1 cells; PANC1, 72 h, tested compound alone): 5.2 (5.0, 5.3) | decrease of EC50 due to HNL/BLM combination (PANC1 cells; [2]): up to 10 fold | decrease of EC50 due to HNL/BLM combination (PANC1 cells; PANC1, combination with honokiol (10 μM), listed as bleomycin): 10 fold | −log(IC50) (95% CI) (UACC903 cells; UACC903, 24 h, supplemented with 10 μM HNL): 5.5 (5.4, 5.7) | −log(IC50) (95% CI) (UACC903 cells; UACC903, 24 h, tested compound alone): 4.9 (4.7, 5.0) | −log(IC50) (95% CI) (UACC903 cells; UACC903, 72 h, supplemented with 10 μM HNL): 6.3 (6.0, 6.5) | −log(IC50) (95% CI) (UACC903 cells; UACC903, 72 h, tested compound alone): 5.22 (5.1, 5.4) | decrease of EC50 due to HNL/BLM combination (UACC903 cells): up to 10 fold | decrease of EC50 due to HNL/BLM combination (UACC903 cells; listed as bleomycin): 10 fold
